Screening results deposited in PubChem by several laboratories.
rCAG binder = binders of r(CAG) RNA repeats, primary screen, biochemical, fluorescence | r(CAG) RNA repeat, TO-PRO-1 dye displacement fluorescence | inhibition, % at 3 µM | 370,000 compounds, 1.3% hits | AID 651821, 2012;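 active = inhibition above the plate cutoff, the mean of all test compounds on that plate plus 3 SD, cut at about 35% in these data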;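 also: 0% = DMSO alone and 100% = 100 µM mitoxantrone as full dye displacement; higher means more dye released from RNA so lower well fluorescence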
STEP block = STEP phosphatase inhibitors, primary screen, biochemical, fluorescence intensity, uHTS; Tyrosine-protein phosphatase non-receptor type 5 (Homo sapiens), P54829; inhibition, % at 20 µM; 360,000 compounds, 0.25% hits; AID 588621, 2011; recombinant STEP, OMFP fluorogenic substrate;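 active = inhibition at 20 µM, scaled per plate between control wells, above about 37%, limit read from the data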;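 also: 0% = DMSO with enzyme and substrate and 100% = substrate only without enzyme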
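Also added – OMFP at 25 µM · Test system – STEP tyrosine phosphatase · Technique – FITC-channel fluorescence of OMFP product · Schedule – 20 min at room temperature, dark · Evaluation – control-normalized % inhibition with plate pattern correction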
NadD block = inhibitors of S. aureus NadD, primary screen, biochemical, colorimetric, uHTS; Nicotinate-nucleotide adenylyltransferase NadD (Staphylococcus aureus N315); purified NadD enzyme, colorimetric absorbance read-out; inhibition, % at 20 µM; 360,000 compounds, 0.78% hits; in the data active = inhibition above about 26%
LMPTP inh = LMPTP phosphatase inhibitors, primary screen, biochemical, fluorescence intensity, uHTS; AID 651560, 2012; 360,000 compounds, 0.22% hits; recombinant LMPTP-A, OMFP fluorogenic substrate; inhibition, % at 20 µM;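 active = compounds that cut the enzyme signal by at least half of the control window in the single-dose screen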;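 also: plate controls were DMSO wells with enzyme plus substrate for no effect and substrate without enzyme for full effect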
Target sequence (P24666 whole entry, looked up): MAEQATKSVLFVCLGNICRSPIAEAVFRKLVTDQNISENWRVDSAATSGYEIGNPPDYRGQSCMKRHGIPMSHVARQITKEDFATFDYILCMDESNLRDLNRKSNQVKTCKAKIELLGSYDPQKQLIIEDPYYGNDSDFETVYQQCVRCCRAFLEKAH
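Assay system: LMPTP-A, protein tyrosine phosphatase of low molecular weight / Medium: pH 6.0 Bis-Tris buffer with DTT and Triton X-100 / Schedule: 50 min enzyme reaction at room temperature, protected from light / Measured by: endpoint fluorescence intensity from OMFP dephosphorylation / Read-out basis: % inhibition relative to no-enzyme and uninhibited control wells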
Scp1 inh = Scp-1 phosphatase inhibitors, primary screen, biochemical, colorimetric, uHTS | 340,000 compounds, 0.88% hits | AID 493091, 2011 | Recombinant Scp1, phosphopeptide, malachite green phosphate absorbance | Carboxy-terminal domain RNA polymerase II polypeptide A small phosphatase 1 (Homo … | inhibition, % at 20 µM;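 active = inhibition above about 50% at 20 µM, limit read from the data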;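 also: plate controls were DMSO wells with enzyme for no effect and wells lacking enzyme for full effect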
Target sequence (Q9GZU7 76-261 limits assumed): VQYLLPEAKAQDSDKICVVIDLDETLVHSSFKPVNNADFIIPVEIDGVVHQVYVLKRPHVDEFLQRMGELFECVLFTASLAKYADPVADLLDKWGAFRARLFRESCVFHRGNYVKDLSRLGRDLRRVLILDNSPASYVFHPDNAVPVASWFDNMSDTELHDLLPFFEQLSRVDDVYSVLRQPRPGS
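Times: enzyme reaction 45 min at room temperature, colour 5 min, stabilisation 30 min. Material: SCP-1 catalytic fragment, aa 76-261. Medium: Acidic Tris acetate buffer with magnesium and detergent. Signal: colorimetric free-phosphate detection, absorbance 630 nm. Read-out basis: % inhibition of SCP-1 phosphate liberation. Reagent: Phosphorylated 17-residue peptide substrate.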
An asterisk follows results filed as active; . = no result shown. Shown are actives, neighbours in structure and some others; about 2.6% of the full set was active somewhere.

SMILES	rCAG binder	STEP block	NadD block	LMPTP inh	Scp1 inh
COC(=O)[C@]12C[C@H](CC(=O)NCCC(C)C)C(=O)N(CCc3ccc(OC)c(OC)c3)C1=C[C@H](C1CCCC1)O[C@@H]2C	4	.	.	.	.
O=C(c1ccco1)N(CCC(c1ccccc1)c1ccco1)Cc1ccco1 (stereo not drawn)	7	9	45*	3	74*
CC1(C)Cc2c(sc(NC(=O)COc3cccc4ccccc34)c2C#N)C(C)(C)N1	0	69*	0	4	-11
COc1ccc(-c2cc(C(=O)Nc3cc(Br)ccc3O)no2)cc1	3	29	2	69*	-15
CC(C)=C1CCC(C)CC1=NNC(N)=S (stereo not drawn)	-1	-1	6	-1	56*
CC(c1ccco1)N(C(=O)c1ccccc1NS(=O)(=O)c1ccc(Cl)c([N+](=O)[O-])c1)c1ccccn1 (stereo not drawn)	69*	-2	11	1	-30
CCN(Cc1cn(Cc2ccccc2)nn1)S(=O)(=O)c1ccccc1Br	-1	.	.	.	.
COc1ccc(OC)c(C2CC(=O)N3CN(c4cccc(Cl)c4C)CSC3=C2C#N)c1 (stereo not drawn)	21	1	32*	2	13
CCCCOc1ccc(C(=O)NC2CCCCN(Cc3cccc(Cl)c3)C2=O)cc1 (stereo not drawn)	5	.	.	.	.
CC(C)Nc1nnc(SCC(=O)Nc2ccc3c(c2)C(=O)c2ccccc2C3=O)s1	16	4	17	3	4
Cc1c(C(=O)OCCOC(C)C)[nH]c2c1C(=O)CC(c1ccco1)C2 (stereo not drawn)	.	1	0	59*	49
CCOC(=O)/C=C1\CC(C(=O)OCC)Oc2ccccc21 (stereo not drawn)	-2	-2	-7	-2	1
O=C(Nc1ccc(F)cc1)OCCCN1C(=O)CCC12CCCCC2	0	.	.	.	.
Cc1ccccc1CN1CCCCC(NC(=O)c2ccc3ccccc3c2)C1=O (stereo not drawn)	2	.	.	.	.
O=c1/c(=C\c2cc([N+](=O)[O-])cc([N+](=O)[O-])c2O)sc2nc3ccccc3n12	.	35	19	9	80*
CCN1CCN(C(=O)/C=C/c2ccc3c(c2)OCO3)CC1	-4	-5	-6	1	-3
O=C(Nc1ccc2c(c1)OCO2)N1CCC(c2nc3ccc(Cl)cc3[nH]2)CC1	5	.	.	.	.
CCOC(=O)c1c(-c2cc(OC)c(OC)c(OC)c2)csc1NC(=O)c1ccccc1	4	2	-5	3	.
CC1=Nc2nc(N3CCCCCC3)c(C#N)c3c4c(nc(c23)N1)N(c1ccc2ccccc2c1)C(=O)C4	.	2	55*	5	34
O=C(Nn1c(O)c(C=C2N=c3ccccc3=N2)sc1=S)c1ccc(Cl)cc1	13	-2	-8	3	-11
O=C(O)CSc1cc(NS(=O)(=O)c2ccc(Cl)cc2)c2ccccc2c1O	37*	13	4	6	6
Cc1ccccc1CSc1nnc(NC(=O)C2COc3ccccc3O2)s1 (stereo not drawn)	24	-1	8	2	-13
Cc1c(CCC(=O)O)c(=O)oc2cc3occ(-c4ccc(Cl)cc4)c3cc12	59*	5	5	12	-12
c1ccc(-c2cccc3[nH]cc(-c4ccccc4)c23)cc1	2	.	.	.	.
Oc1cccc(Nc2nc(O)c(/C=C3\C=Nc4ccccc43)s2)c1	48*	-6	21	11	-2
SMILES	rCAG binder	STEP block	NadD block	LMPTP inh	Scp1 inh
COc1cc(NC(=O)c2ccccc2)c(C)cc1NC(=O)CSc1nnc(COc2ccccc2)n1Cc1ccco1	6	.	.	.	.
O=C(c1ccc(CSc2nc3ccncc3[nH]2)cc1)N1CCN(c2cccc(Cl)c2)CC1	7	6	13	66*	-9
O=C(/C=C/c1ccc([N+](=O)[O-])cc1)c1ccco1	3	0	5	7	1
O=C(NC(=S)Nc1ccc(-c2ccc(CO)o2)cc1)c1cccs1	.	5	21	52*	-9
CC[n+]1c(/C=C/c2c[nH]c3ccccc23)ccc2cc(C)ccc21	-175	.	.	.	68*
COc1ccc2[nH]c3c(c2c1)CCN[C@]31C(=O)N(c2ccccc2)c2ccccc21	3	.	.	.	.
CC(=O)c1cc(-c2ccc([N+](=O)[O-])cc2)c(=O)n2c1CCC2	4	.	.	.	.
O=C(CCc1nc(-c2ccccc2F)no1)NCCc1c[nH]c2ccccc12	3	.	.	.	.
COCCNC(=S)N(C)[C@H]1C[C@H]2c3[nH]c4c(-c5ccc6c(c5)OCO6)cccc4c3CCN2C[C@H]1[C@H](C)O	9	.	.	.	.
c1ccc(CNc2c3ccccc3nc3ccccc23)cc1	8	2	-5	61*	-11
NC(=O)Cn1c(=O)n(Cc2ccco2)c(=O)c2c3c(sc21)CCCCC3	12	16	3	8	71*
O=C(C1CCCN(S(=O)(=O)c2cccc3ccccc23)C1)N1CCN(Cc2ccccc2)CC1 (stereo not drawn)	5	.	.	.	.
COc1ccc(CNC(=O)CCNS(=O)(=O)c2ccc3[nH]c(=O)oc3c2)cc1	1	.	.	.	.
Cc1ccc(NC(=O)CN2C(=O)S/C(=C\c3ccc(-c4cccc(C(=O)O)c4C)o3)C2=O)cc1C	27	68*	35*	82*	92*
O=c1/c(=C/c2ccccn2)sc2nc3ccccc3n12	-4	-5	-3	4	0
O=C(CN1C(=O)CS/C1=C\c1nc(-c2ccc(Cl)cc2)cs1)Nc1cccnc1Cl	6	-1	4	2	-12
O=C(NC1CCCC1)C1(C(=O)C2CC2)CC(c2ccccn2)=NO1 (stereo not drawn)	0	.	.	.	.
O=C(O)c1cccc(N2C(=O)c3cc([N+](=O)[O-])cc4cc([N+](=O)[O-])cc(c34)C2=O)c1	19	32	-2	6	69*
Cc1nc2cc(C(=O)N3CCN(C(=O)C(C)(C)C)CC3)ccc2n1C1CCCC1	-1	.	.	.	.
CCn1cc(C(=O)O)c(=O)c2cc(F)c(N3CCN(C(=S)NC(=O)c4ccc(Br)cc4)CC3)cc21	3	3	16	61*	-7
CC1(C(=O)NS(=O)(=O)c2ccc(F)cc2F)CCN1C(=O)CCc1ccccc1 (stereo not drawn)	3	-2	-4	-2	.
O=C1C=C(c2ccc3cc[nH]c3c2)C[C@@H](c2ccc3c(c2)OCO3)C1	.	0	15	5	67*
